# Screening data from PubChem BioAssay.
# In the library only some 1.7% were active in any assay of this set; here they are far more common.
# Vif inh: HIV Vif self-association inhibitors, primary screen, imaging, HEK293T, single point; HEK293T cells, Vif self-association by quenched fluorescence, 24 h; inhibition, % at 7.49 µM; 340,000 tested, 0.35% active; AID 602346, 2012; in the data active = inhibition above about 50%, passing the limit was not always enough; inconclusive = no clear call, values can overlap the other calls; inactive = below about 31%
# RanGTP-Impb inh: inhibitors of RanGTP-importin-beta interaction, primary screen, biochemical, FRET, CFP-Ran, YFP-importin-beta, homogeneous. inhibition, % (no concentration beside the values). 300,000 tested, 1.1% active. cell-free CFP-Ran/YFP-importin-beta FRET ratio. Ran GTPase (GTP-bound) - importin-beta complex. AID 2216, 2009;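 active = more than half of the replicate wells show a fall in the fluorescence ratio signal beyond about 16%, limit read from the data, passing the limit was not always enough; inconclusive = exactly half of the replicate wells pass the set limit; inactive = fewer than half of replicates pass the limit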;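 also: 0% = DMSO wells and 100% = Ran loaded with GDP instead of GTP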
# Runt-SMMHC FRET: inhibitors of RUNX1 Runt–CBFb-SMMHC binding, primary screen, biochemical, FRET, Cerulean-Runt, Venus-CBFb-SMMHC, uHTS. Runt-related transcription factor 1 (Homo sapiens) + Core-binding factor subunit beta …. Cerulean-Runt/Venus-CBFb-SMMHC FRET ratio 530/480, 1 h. 220,000 tested, 0.74% active. inhibition, % at 20 µM. AID 1434, 2008;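 active = mean inhibition across duplicate retests at 20 µM reaching about 50%, limit read from the data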;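 also: 0% = DMSO wells and 100% = wells with excess untagged CBFb-SMMHC; inhibitors lower the FRET ratio by blocking Runt binding to CBFb-SMMHC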
# Runt-CBFb FRET: inhibitors of RUNX1 Runt–CBFb binding, primary screen, biochemical, FRET, Cerulean-Runt, Venus-CBFb, uHTS | Cerulean-Runt/Venus-CBFb FRET ratio 530/480, 1 h | inhibition, % at 20 µM | 220,000 tested, 0.46% active | AID 1496, 2009;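 active = inhibition over about 50% at 20 µM in the single-dose screen, limit read from the data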;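 also: 0% = DMSO wells and 100% = excess unlabeled CBFb competitor control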
#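 Buffer or medium: Tris pH 7.5 buffer with BSA. Assay system: Cerulean-labeled Runt domain protein. Amount: each fluorescent fusion protein 100 nM. Read-out basis: loss of energy transfer signal. Incubation: 1 h compound exposure, room temperature. Probe or stimulus: Venus-CBFb binding partner, 100 nM. Detection: FRET, excitation 422 nm, emission at 530 and 480 nm.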
# Rce1 inhib: yeast Rce1p protease inhibitors, primary screen, biochemical, fluorescence, cell-free homogeneous; CAAX prenyl protease 2 (Saccharomyces cerevisiae (strain ATCC 204508 / S288c)), Q03530; yeast membranes, quenched prenylated peptide cleavage fluorescence; calls only; 290,000 tested, 0.27% active; AID 2563, 2010;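 active = fall in fluorescence gain of 50% or more versus controls, with final raw signal at or below 3038400; inconclusive = same 50% fall but final raw signal above 3038400; inactive = fall in fluorescence gain under 50%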;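 also: plate controls were neutral control wells for no effect and wells lacking membranes for full effect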
# Target sequence (Q03530 whole entry, looked up): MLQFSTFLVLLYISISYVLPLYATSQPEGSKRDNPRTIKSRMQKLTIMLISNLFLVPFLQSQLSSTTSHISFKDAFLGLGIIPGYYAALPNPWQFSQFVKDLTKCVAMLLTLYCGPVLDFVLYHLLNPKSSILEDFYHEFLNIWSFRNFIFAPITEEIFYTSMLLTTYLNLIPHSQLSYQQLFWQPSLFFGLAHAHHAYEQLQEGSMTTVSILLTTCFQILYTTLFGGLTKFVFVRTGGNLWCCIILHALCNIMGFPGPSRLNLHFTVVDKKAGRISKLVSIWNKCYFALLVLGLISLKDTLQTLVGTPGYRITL
# Runt-CBFb TRFRET: inhibitors of RUNX1 Runt–CBFb binding, biochemical, TR-FRET | AID 1502, 2009 | 480 tested, 20% active | shares compounds with Runt-CBFb FRET | TR-FRET RUNX1 Runt domain-CBFb binding | inhibition, % at 20 µM; in the data active = inhibition above about 40%
# The depositor's hits bear a star; i = inactive; ? = inconclusive; / = not tested or not shown; + = active, no number.
SMILES,Vif inh,RanGTP-Impb inh,Runt-SMMHC FRET,Runt-CBFb FRET,Rce1 inhib,others
COc1ccc(CNC(=O)c2cc(C(C)=O)c[nH]2)cc1,3,4,/,/,i,
O=C(NCc1ccccn1)c1ccccc1OCc1ccc(Cl)cc1Cl,-12,/,/,/,/,
Oc1ccc(-c2cnns2)c(O)c1,25,1,/,73*,i,Runt-CBFb TRFRET=58*
COc1cc(OC)c(C2CC(=O)N3CN(c4ccccc4)CSC3=C2C#N)cc1OC (stereo unspecified),7,-149,111*,80*,i,Runt-CBFb TRFRET=25
S=C(c1ccc(Br)cc1)N1CCN(Cc2ccccc2)CC1,/,-1,50,54*,i,Runt-CBFb TRFRET=19
CC(C)(C)OC(=O)N1CCC(c2c(C(=O)NCC3CCN(C4CCCC4)C3)cnn2-c2ccccc2)CC1 (stereo unspecified),14,-1,/,/,i,
N#C[C@H]1[C@H](c2ccccc2)[C@](C#N)(C(=O)c2ccccc2)[C@@H]2C=Cc3ccccc3N21,/,47*,7,5,i,
Cc1cc(O)c(-c2cc(O)c(C)cc2O)cc1O,2,4,80*,58*,i,Runt-CBFb TRFRET=43*
Cc1ccn2c(=O)nc(SCC(=O)NC3CCCCC3)nc2c1,-2,3,/,/,i,
CCCCN(C=O)c1c(CC)nc2ccc(C(=O)NCCN(C)C)cn12,3,/,/,/,/,
CCOC(=O)c1[nH]c2ccc(OC)cc2c1NC(=O)C(C)N1CCC2(CC1)OCCO2 (stereo unspecified),/,/,-8,-1,/,
COc1cccc(CC(NC(C)=O)C(=O)NC2CCN(S(=O)(=O)c3ccc(NC(C)=O)cc3)CC2)c1OC (stereo unspecified),4,-3,/,/,i,
CCOC(=O)c1cc2c(=O)n3ccccc3nc2n(Cc2ccco2)c1=NC(=O)c1ccc(OC)cc1OC,1,29*,86*,70*,i,Runt-CBFb TRFRET=52*
CC1(C)CC(=O)C=C(c2n[nH]nc2-c2ccccc2)C1,2,/,/,/,/,
Cc1noc(C)c1NC(=O)N(C)C[C@@H]1OCc2ccccc2-c2c(n(C)c3ccccc23)C(=O)N([C@H](C)CO)C[C@H]1C,-12,/,/,/,/,
Cc1ccc2nc3c(cc2c1)c(NC(=O)c1ccccn1)nn3CC(C)C,6,116*,90*,53*,i,Runt-CBFb TRFRET=33
COc1cccc(C2C(C(=O)Nc3nc4ccccc4s3)=C(C)NC3=C2C(=O)CC(C)(C)C3)c1OC (stereo unspecified),-3,69*,82*,54*,i,Runt-CBFb TRFRET=6
CSc1ccc(C(=S)N2CCN(C)CC2)cc1,-3,-1,39,54*,i,Runt-CBFb TRFRET=-10
Cc1nc(N2CCCCC2)c2c(C)c(C(=O)Nc3cccc(C(F)(F)F)c3)sc2n1,-7,8,-4,-6,i,
CCOC(=O)N1CCC(=NNC(=O)c2cc3ccccc3cc2O)CC1,2,-5,-81,-90,i,
Oc1cc(-n2cccn2)c(O)cc1-n1cccn1,-6,8,100*,53*,i,Runt-CBFb TRFRET=8
COC(=O)C1C(=O)C2=C(CC1C)NC(C)=C(C(=O)OC(C)C)C2c1ccc(OC)c(O)c1 (stereo unspecified),12,-2,4,0,i,
N#C/C(=C\c1c(N(Cc2ccccc2)Cc2ccccc2)nc2ccccn2c1=O)C(N)=O,-3,0,7,3,i,
Cc1ccc(NC(=S)C2=C(O)c3sccc3N(C)S2(=O)=O)cc1,/,81*,73*,65*,i,Runt-CBFb TRFRET=16
Oc1ccc(C(=S)N2CCN(Cc3ccccc3)CC2)cc1,4,3,20,53*,i,Runt-CBFb TRFRET=-6
SMILES,Vif inh,RanGTP-Impb inh,Runt-SMMHC FRET,Runt-CBFb FRET,Rce1 inhib,others
Cc1ccc(C)c(S(=O)(=O)N2CCN(C(=O)c3ccncc3)CC2)c1,0,/,/,/,i,
CC1CC(C)(C)NC(=S)N1CC(=O)N1CCN(Cc2ccc3c(c2)OCO3)CC1 (stereo unspecified),-1,-3,-4,3,/,
O=C(CCCN1C(=O)/C(=C\c2ccccc2)SC1=S)Nc1ccc(C(=O)O)cc1,7,1,/,/,i,
CN(C)C(=O)CCC(=O)N1CCCC(C(=O)c2ccc(C(F)(F)F)cc2)C1 (stereo unspecified),-2,1,/,/,i,
O=C(Nc1cccc(O)c1)N1CCOCC1,-3,-2,9,2,i,
COc1ccccc1CN1CC(C(=O)NCCCc2ccc(F)cc2)CCC1=O (stereo unspecified),-2,4,/,/,i,
COc1ccc(NC(=O)C(=O)NCC2CCCN2S(=O)(=O)c2cccs2)cc1 (stereo unspecified),1,-3,/,/,i,
O=C(NNC(=O)c1cc(O)c(O)c(O)c1)NC1CCCCC1,6,6,66,55*,i,Runt-CBFb TRFRET=61*
Cc1ccc(OCC(O)CN2CCC(Cc3ccccc3)CC2)c(C)c1 (stereo unspecified),-5,2,/,/,i,
Cc1ccc(CNC(=O)CCCNS(=O)(=O)c2cccc3nonc23)cc1,15,-3,1,0,i,
COc1ccc(C2NC(c3ccc(OC)cc3OC)C(C)C(=O)C2C)c(OC)c1 (stereo unspecified),-18,116*,0,-2,i,
Cc1cc(O)c(Oc2cc(C)cc(O)c2O)c(O)c1,-1,-2,62*,70*,/,Runt-CBFb TRFRET=54*
CCN1CCc2nc(NC(=O)c3ccc4c(c3)OCCO4)sc2C1,-4,80*,112*,51*,i,Runt-CBFb TRFRET=-13
Cc1cc(C=O)c(C)n1-c1sc2c(c1C(=O)O)CCCC2,29,5,-2,1,i,
COc1cc(/C=C(\C#N)c2nc3ccccc3[nH]2)cc(Br)c1OCc1ccc(F)cc1,/,5,106*,54*,i,Runt-CBFb TRFRET=-7
COCCNC(=S)NCc1ccc2[nH]c3c(c2c1)CCCC3,0,19*,-22,-9,i,
CCN1CCN(C(=S)c2ccc(O)cc2)CC1,4,4,27,54*,i,Runt-CBFb TRFRET=-5
COc1cc(/C=N/N2CCN(Cc3ccc(C)cc3)CC2)cc(OC)c1O,4,?,/,/,i,
C=CCNC(=O)/C(C#N)=C/c1c(N(Cc2ccccc2)Cc2ccccc2)nc2ccccn2c1=O,-7,4,71*,51*,i,Runt-CBFb TRFRET=-8
Cc1cc(=O)oc2c3c(cc(OCC(=O)N4CCC[C@H]4C(=O)O)c12)OC(C)(C)CC3,-7,0,/,/,?,
CC(C)OCCCNC(=S)Nc1ccc(S(N)(=O)=O)cc1,18,2,35,59*,i,Runt-CBFb TRFRET=-29
CCSc1nnc(NC(=O)CN2C(=O)N(C)C3(CCCCC3)C2=O)s1,-3,/,/,/,/,
CC(=O)Nc1ccc(NC(=O)CSc2nc3ccccc3c(=O)n2CCCN2CCOCC2)cc1,19,/,/,/,/,
CN1CCc2c(sc3c2C(=O)NC(c2ccc(-c4cccc(Cl)c4)o2)N3)C1 (stereo unspecified),i,103*,85*,115*,i,
COc1ccc(C(=O)COC(=O)[C@@H](NS(=O)(=O)c2ccccc2)C(C)C)cc1,-10,/,/,/,/,
CCOC(=O)N1CCC(NC(=O)c2ccc3c(c2)N(C)CCS3)CC1,1,/,/,67*,/,Runt-CBFb TRFRET=50*
COc1ccc(CCn2c(=N)c(C(=O)NCC3CCCO3)cc3c(=O)n4ccccc4nc32)cc1OC (stereo unspecified),4,6,/,/,i,
